Results gathered from unrelated publications.
Lines come from different studies, so protocols differ.
Target: Serine/threonine-protein kinase ULK1 (ULK1, Homo sapiens, UniProt O75385)
Residues used in one study (O75385 1-1050): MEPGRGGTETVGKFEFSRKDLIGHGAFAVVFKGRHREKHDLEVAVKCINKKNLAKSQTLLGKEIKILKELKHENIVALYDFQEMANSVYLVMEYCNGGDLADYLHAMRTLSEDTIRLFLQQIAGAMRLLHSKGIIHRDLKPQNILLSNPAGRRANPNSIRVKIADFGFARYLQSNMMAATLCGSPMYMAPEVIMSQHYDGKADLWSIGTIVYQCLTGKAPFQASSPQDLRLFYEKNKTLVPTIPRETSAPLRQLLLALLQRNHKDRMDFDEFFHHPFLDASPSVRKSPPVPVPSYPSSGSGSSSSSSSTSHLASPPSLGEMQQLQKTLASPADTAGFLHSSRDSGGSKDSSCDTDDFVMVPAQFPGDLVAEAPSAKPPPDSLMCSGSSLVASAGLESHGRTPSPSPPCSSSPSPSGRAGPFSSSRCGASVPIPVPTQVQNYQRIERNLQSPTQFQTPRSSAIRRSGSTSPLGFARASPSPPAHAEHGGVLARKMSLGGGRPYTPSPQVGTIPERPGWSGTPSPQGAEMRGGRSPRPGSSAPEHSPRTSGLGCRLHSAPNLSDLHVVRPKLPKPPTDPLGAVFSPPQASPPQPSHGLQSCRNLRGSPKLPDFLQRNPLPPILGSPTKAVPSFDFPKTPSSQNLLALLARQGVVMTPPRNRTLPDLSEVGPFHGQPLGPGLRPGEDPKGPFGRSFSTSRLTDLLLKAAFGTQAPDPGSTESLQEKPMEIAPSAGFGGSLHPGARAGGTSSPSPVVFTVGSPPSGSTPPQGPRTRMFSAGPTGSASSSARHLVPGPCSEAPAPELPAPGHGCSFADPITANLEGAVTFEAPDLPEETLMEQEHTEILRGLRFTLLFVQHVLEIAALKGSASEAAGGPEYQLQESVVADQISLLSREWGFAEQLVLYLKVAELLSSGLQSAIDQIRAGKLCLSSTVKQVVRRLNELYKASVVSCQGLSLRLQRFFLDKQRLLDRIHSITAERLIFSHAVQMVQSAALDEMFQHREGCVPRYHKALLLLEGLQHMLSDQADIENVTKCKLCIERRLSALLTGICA

CNC(=O)[C@@H]1CC[C@@H](n2c(-c3ccc4cnccc4c3)nc3ccc(C(=O)NCc4cccc(C(N)=O)c4)cc32)C1 has a remaining binding of 100% (binding, competition with immobilised ligand; 1 µM).
With O=C(c1ccc(Nc2ncc(Cl)c(-c3ccc(Cl)s3)n2)cc1)N1CCC(N2CCCC2)CC1 the remaining binding was 1.8% (binding, competition with immobilised ligand; 1 µM).
For F[C@@H]1CCN(c2nccc(-c3cnn4ncccc34)n2)C1, the remaining binding was 89% (binding; 1 µM).
The remaining binding of CN(C(=O)c1ccccc1)c1cc(N(C)c2ccc3c(c2)CCc2ccc(C(=O)NCCN4CCOCC4)cc2C3=O)ccc1F is reported as 100% (cell-free assay, competition with immobilised ligand; 1 µM).
The remaining binding of N[C@H]1CCN(c2nccc(-c3cnn4ncccc34)n2)C1 is reported as 100% (binding; 1 µM).
O=C(Nc1c[nH]nc1C(=O)NC1CCNCC1)c1cc(F)cc(F)c1 has a remaining binding of 100% (binding, competition with immobilised ligand; 1 µM).
The remaining binding of CC1CCCN1c1nccc(-c2cnn3ncccc23)n1 (stereo not drawn) is reported as 97% (binding; 1 µM).
With COc1ccc2c(O[C@@H]3C[C@H]4C(=O)N[C@]5(C(=O)O)CC5/C=C\CCCCC[C@H](NC(=O)OC5CCCC5)C(=O)N4C3)cc(-c3csc(NC(=O)C(C)C)n3)nc2c1C (stereo partly drawn) the remaining binding was 93% (cell-free assay, competition with immobilised ligand; 1 µM).
For COc1ccnn2ncc(-c3ccnc(N(C)C)n3)c12, the remaining binding was 100% (binding; 1 µM).
The remaining binding of O=C(NCCCN1CCOCC1)c1ccc(Nc2ncc(Cl)c(-c3ccc(Cl)s3)n2)cc1 is reported as 3.5% (binding, competition with immobilised ligand; 1 µM).
The remaining binding of C[C@H]1CCN(c2nccc(-c3cnn4ncccc34)n2)C1 is reported as 85% (binding; 1 µM).
For CS(=O)(=O)N1CCCC(NC(=O)[C@H](CCC2CCCCC2)NC(=O)c2ccc(CNC(=O)c3cnc4ccccn34)cc2)C1 (stereo partly drawn), the remaining binding was 83% (cell-free assay, competition with immobilised ligand; 0.1 µM).
With CCN1CCN(Cc2ccc(C(=O)Nc3ccc(C)c(Oc4ccc5c(c4)CC(=O)N5)c3)cc2C(F)(F)F)CC1 the remaining binding was 100% (binding, competition with immobilised ligand; 1 µM).
The remaining binding of CNC(=O)c1ccccc1Nc1cc(Nc2ccc(N3CCOCC3)cc2OC)ncc1C(F)(F)F is reported as < 10% (binding, competition with immobilised ligand; 1 µM).
The remaining binding of O=C1CCc2cc(Nc3cc(OC4CCOCC4)c([N+](=O)[O-])cc3Cl)ccc2N1 is reported as 87% (cell-free assay, competition with immobilised ligand; 1 µM).
For CN(CCCC(F)(F)F)c1nccc(-c2cnn3ncccc23)n1, the remaining binding was 79% (binding; 1 µM).
COc1cnc(Nc2cccc(S(N)(=O)=O)c2)nc1N1CCN(c2ccccc2)CC1 gave a remaining binding of 73% (binding, competition with immobilised ligand; 1 µM).
C[C@@H]1CN(c2cc(-c3nn(C)c4ccc(OC5(C)CC5)cc34)ncn2)C[C@H](C)O1 gave a remaining binding of 76% (cell-free assay, competition with immobilised ligand; 1 µM).
The remaining binding of c1cncc(-c2cccc(Nc3nccc(NC4CCCCC4)n3)c2)c1 is reported as 100% (binding, competition with immobilised ligand; 10 µM).
The remaining binding of CC1=C(C#N)C(c2ccc3c(c2)c(NC(=O)c2ccccc2C)nn3C)C(C#N)=C(C)N1 is reported as 86% (cell-free assay, competition with immobilised ligand; 1 µM).
The remaining binding of Cc1cnc(Nc2ccc(C(=O)N3CCC(N4CCCC4)CC3)cc2)nc1-c1cc2ccccc2s1 is reported as 1.2% (binding, competition with immobilised ligand; 1 µM).
